13 compounds from PMC9933479 (ACS Omega, 2023) can be followed below.

As usually defined, the IC50 is the concentration at which inhibition is half-maximal. Low values mean greater potency, high ones weaker potency.

Where two headings read alike, the source gives them in different places. Bounds are passed on as bounds.

What all share (assay): MTT assay, cytotoxicity/growth inhibition
In general terms: Tetrazolium assays rely on reduction of a dye to a coloured formazan, in cell work by metabolically active cells.

One data set relates to MCF-7 (breast carcinoma). Type of data set: cell-based. Particulars: Homo sapiens; for inhibition at 20 µM: MCF7, 48 h, read-out: Cytotoxic Activity (% Growth Inhibition); for IC50: MCF7. The procedure, abridged: (§1)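 Cells were grown in RPMI (A549, HCT-116, PC-3) or DMEM (MCF-7) with 10% FBS at 37 °C and 5% CO2. Seeding per well was […] and PC-3 8 × 10^4 cells. […] MTT 250 μg/mL, 4 h; DMSO; A570; triplicate; mean ± SE.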

In data set [1] the test system is PC-3 (prostate carcinoma). In kind it is cell-based. Particulars: Homo sapiens; for inhibition at 20 µM: 48 h, read-out: Cytotoxic Activity (% Growth Inhibition). In outline: as §1
A further data set has as its system A549 (lung carcinoma). Type of data set: cell-based, human. Particulars: for Cytotoxic Activity (% Growth Inhibition): A549, 20 μM concentration, MTT, 48 h, 20 µM; for inhibition at 20 µM / IC50: Homo sapiens; for inhibition at 20 µM: A549, 48 h; for IC50: A549. The procedure, abridged: as §1
Data set [2] concerns HCT-116 (colon carcinoma). In kind it is cell-based. Particulars: Homo sapiens; for inhibition at 20 µM: HCT-116, 48 h, read-out: Cytotoxic Activity (% Growth Inhibition); for IC50: HCT-116. In outline:
as §1

Where [3] appears, read: read-out: Cytotoxic Activity (% Growth Inhibition), A549, 20 μM concentration, MTT, 48 h.

As to `Cc1cccc(C(=O)OCC2=CCC3[C@]4(C)COC(c5ccccc5)O[C@@H]4CC[C@@]3(C)[C@@H]2/C=C/C2=CCOC2=O)c1` (stereo partly drawn) [Compound 8i, ((4aR,6aR,7S,10bR)-6a,10b-Dimethyl-7-((E)-2-(2-oxo-2,5-dihydrofuran-3-yl)vinyl)-3-phenyl-4a,5,6,6a,7,10,10a,10b-octahydro-1H-naphtho[2,1-d][1,3]dioxin-8-yl)methyl 3-Methylbenzoate], the inhibition at 20 µM with MCF-7 (breast carcinoma) was 4.37 ± 0.01%; in data set [1] it was 0%; with A549 (lung carcinoma) (setting [3]) it was 68%; in data set [2] it was 4.35 ± 0.54%. In addition, the “Cytotoxic Activity (% Growth Inhibition)” value in the data set with A549 (lung carcinoma) was determined as 67.66 ± 0.23%.
For `COc1cc(OC)cc(C(=O)OCC2=CCC3[C@]4(C)COC(c5ccccc5)O[C@@H]4CC[C@@]3(C)[C@@H]2/C=C/C2=CCOC2=O)c1` (stereo partly drawn) [Compound 8j, ((4aR,6aR,7S,10bR)-6a,10b-Dimethyl-7-((E)-2-(2-oxo-2,5-dihydrofuran-3-yl)vinyl)-3-phenyl-4a,5,6,6a,7,10,10a,10b-octahydro-1H-naphtho[2,1-d][1,3]dioxin-8-yl)methyl 3,5-Dimethoxybenzoate], in that order: 48 ± 0.91%, 55.8 ± 0.49%, under 52%, 47.2 ± 0.75% and 51 ± 0.48%.
Regarding `COc1cc(C(=O)OCC2=CCC3[C@]4(C)COC(c5ccccc5)O[C@@H]4CC[C@@]3(C)[C@@H]2/C=C/C2=CCOC2=O)cc(OC)c1OC` (stereo partly drawn) [Compound 8k, ((4aR,6aR,7S,10bR)-6a,10b-Dimethyl-7-((E)-2-(2-oxo-2,5-dihydrofuran-3-yl)vinyl)-3-phenyl-4a,5,6,6a,7,10,10a,10b-octahydro-1H-naphtho[2,1-d][1,3]dioxin-8-yl)methyl 3,4,5-Trimethoxybenzoate], the inhibition at 20 µM in the data set on MCF-7 (breast carcinoma) came out at 46 ± 0.77%; in data set [1], 5.6 ± 0.59%; with A549 (lung carcinoma) (setting [3]) it was 20.4 ± 0.73%; in data set [2], 50 ± 0.62%.
For `COc1ccc(C(=O)OCC2=CCC3[C@]4(C)COC(c5ccccc5)O[C@@H]4CC[C@@]3(C)[C@@H]2/C=C/C2=CCOC2=O)cc1Cl` (stereo partly drawn) [Compound 8l, ((4aR,6aR,7S,10bR)-6a,10b-Dimethyl-7-((E)-2-(2-oxo-2,5-dihydrofuran-3-yl)vinyl)-3-phenyl-4a,5,6,6a,7,10,10a,10b-octahydro-1H-naphtho[2,1-d][1,3]dioxin-8-yl)methyl 3-Chloro-4-methoxybenzoate], the inhibition at 20 µM with MCF-7 (breast carcinoma) was 51 ± 0.5%; in data set [1], 62 ± 0.97%; with A549 (lung carcinoma) (setting [3]) it was under 60%; in data set [2] it was 36.2 ± 0.8%. In the data set on A549 (lung carcinoma), the “Cytotoxic Activity (% Growth Inhibition)” value amounted to 61.6 ± 0.83%.
In the case of `C[C@@]12COC(c3ccccc3)O[C@@H]1CC[C@]1(C)C2CC=C(COC(=O)c2ccccc2C(F)(F)F)[C@H]1/C=C/C1=CCOC1=O` (stereo partly drawn) [Compound 8n, ((4aR,6aR,7S,10bR)-6a,10b-Dimethyl-7-((E)-2-(2-oxo-2,5-dihydrofuran-3-yl)vinyl)-3-phenyl-4a,5,6,6a,7,10,10a,10b-octahydro-1H-naphtho[2,1-d][1,3]dioxin-8-yl)methyl 2-(Trifluoromethyl)benzoate], the inhibition at 20 µM in the data set with MCF-7 (breast carcinoma) came to 55 ± 0.69%; in data set [1], 55 ± 0.56%; in the data set on A549 (lung carcinoma) (setting [3]), 18 ± 1.4%; in data set [2], 31.3 ± 0.89%.
In the case of `C[C@@]12COC(c3ccccc3)O[C@@H]1CC[C@]1(C)C2CC=C(COC(=O)Cc2ccccc2)[C@H]1/C=C/C1=CCOC1=O` (stereo partly drawn) [Compound 8o, ((4aR,6aR,7S,10bR)-6a,10b-Dimethyl-7-((E)-2-(2-oxo-2,5-dihydrofuran-3-yl)vinyl)-3-phenyl-4a,5,6,6a,7,10,10a,10b-octahydro-1H-naphtho[2,1-d][1,3]dioxin-8-yl)methyl 2-Phenylacetate], the inhibition at 20 µM in the data set with MCF-7 (breast carcinoma) amounted to 32.09 ± 0.08%; in data set [1], 0%; with A549 (lung carcinoma) (read-out: Cytotoxic Activity (% Growth Inhibition)), 20.13 ± 0.02%; in data set [2] it was 24.97 ± 0.16%.
For `C[C@@]12COC(c3ccccc3)O[C@@H]1CC[C@]1(C)C2CC=C(COC(=O)Cc2ccc(F)cc2)[C@H]1/C=C/C1=CCOC1=O` (stereo partly drawn) [Compound 8p, ((4aR,6aR,7S,10bR)-6a,10b-Dimethyl-7-((E)-2-(2-oxo-2,5-dihydrofuran-3-yl)vinyl)-3-phenyl-4a,5,6,6a,7,10,10a,10b-octahydro-1H-naphtho[2,1-d][1,3]dioxin-8-yl)methyl 2-(4-Fluorophenyl)acetate], the IC50 with MCF-7 (breast carcinoma) is over 20 µM; in data set [1], 8 µM; with A549 (lung carcinoma) it was over 20 µM; in data set [2], over 20 µM. Also, the inhibition at 20 µM was determined as 0% in the data set on MCF-7 (breast carcinoma), 77 ± 0.86% in data set [1], 17 ± 1.7% in the data set on A549 (lung carcinoma) (setting [3]) and 20.6 ± 0.95% in data set [2].
In the case of `C[C@@]12COC(c3ccccc3)O[C@@H]1CC[C@]1(C)C2CC=C(COC(=O)Cc2ccc(Cl)cc2)[C@H]1/C=C/C1=CCOC1=O` (stereo partly drawn) [Compound 8q, ((4aR,6aR,7S,10bR)-6a,10b-Dimethyl-7-((E)-2-(2-oxo-2,5-dihydrofuran-3-yl)vinyl)-3-phenyl-4a,5,6,6a,7,10,10a,10b-octahydro-1H-naphtho[2,1-d][1,3]dioxin-8-yl)methyl 2-(4-Chlorophenyl)acetate], the inhibition at 20 µM in the data set with MCF-7 (breast carcinoma) was 46 ± 0.72%; in data set [1], 39 ± 0.82%; in the data set on A549 (lung carcinoma) (setting [3]) it was 11 ± 1%; in data set [2], 36.1 ± 0.96%.
For `C[C@@]12COC(c3ccccc3)O[C@@H]1CC[C@]1(C)C2CC=C(COC(=O)Cc2ccc(I)cc2)[C@H]1/C=C/C1=CCOC1=O` (stereo partly drawn) [Compound 8r, ((4aR,6aR,7S,10bR)-6a,10b-Dimethyl-7-((E)-2-(2-oxo-2,5-dihydrofuran-3-yl)vinyl)-3-phenyl-4a,5,6,6a,7,10,10a,10b-octahydro-1H-naphtho[2,1-d][1,3]dioxin-8-yl)methyl 2-(4-Iodophenyl)acetate], the IC50 was over 20 µM in the data set with MCF-7 (breast carcinoma), 5.8 µM in data set [1], over 20 µM with A549 (lung carcinoma) and over 20 µM in data set [2]. For the same compound, the inhibition at 20 µM in the data set on MCF-7 (breast carcinoma) came out at 42 ± 0.69%; in data set [1], 77 ± 0.48%; in the data set on A549 (lung carcinoma) (setting [3]) it was 2.9 ± 0.69%; in data set [2], 22.1 ± 0.58%.
`COc1ccc(CC(=O)OCC2=CCC3[C@]4(C)COC(c5ccccc5)O[C@@H]4CC[C@@]3(C)[C@@H]2/C=C/C2=CCOC2=O)cc1` (stereo partly drawn) [Compound 8s, ((4aR,6aR,7S,10bR)-6a,10b-Dimethyl-7-((E)-2-(2-oxo-2,5-dihydrofuran-3-yl)vinyl)-3-phenyl-4a,5,6,6a,7,10,10a,10b-octahydro-1H-naphtho[2,1-d][1,3]dioxin-8-yl)methyl 2-(4-Methoxyphenyl)acetate]: the IC50 in the data set on MCF-7 (breast carcinoma) is 16.9 µM; in data set [1], 5.9 µM; in the data set with A549 (lung carcinoma) it was 6.6 µM; in data set [2], over 20 µM. Besides, the inhibition at 20 µM in the data set with MCF-7 (breast carcinoma) was 54 ± 0.53%; in data set [1], 75 ± 0.93%; in the data set on A549 (lung carcinoma) (setting [3]), 78 ± 0.97%; in data set [2], 22.1 ± 0.44%.
On to `Cc1ccc(CC(=O)OCC2=CCC3[C@]4(C)COC(c5ccccc5)O[C@@H]4CC[C@@]3(C)[C@@H]2/C=C/C2=CCOC2=O)cc1` (stereo partly drawn) [Compound 8t, ((4aR,6aR,7S,10bR)-6a,10b-Dimethyl-7-((E)-2-(2-oxo-2,5-dihydrofuran-3-yl)vinyl)-3-phenyl-4a,5,6,6a,7,10,10a,10b-octahydro-1H-naphtho[2,1-d][1,3]dioxin-8-yl)methyl 2-(p-Tolyl)acetate], for which the inhibition at 20 µM with MCF-7 (breast carcinoma) stood at 27 ± 0.29%; in data set [1], 69.5 ± 0.74%; in the data set with A549 (lung carcinoma) (setting [3]), 48.9 ± 0.73%; in data set [2] it was 45.9 ± 0.86%.
With `COc1cc(CC(=O)OCC2=CCC3[C@]4(C)COC(c5ccccc5)O[C@@H]4CC[C@@]3(C)[C@@H]2/C=C/C2=CCOC2=O)cc(OC)c1OC` (stereo partly drawn) [Compound 8u, ((4aR,6aR,7S,10bR)-6a,10b-Dimethyl-7-((E)-2-(2-oxo-2,5-dihydrofuran-3-yl)vinyl)-3-phenyl-4a,5,6,6a,7,10,10a,10b-octahydro-1H-naphtho[2,1-d][1,3]dioxin-8-yl)methyl 2-(3,4,5-Trimethoxyphenyl)acetate], the half-maximal inhibitory concentration (IC50) with MCF-7 (breast carcinoma) was over 20 µM; in data set [1], 9 µM; in the data set on A549 (lung carcinoma), 5.4 µM; in data set [2], over 20 µM. Besides, the inhibition at 20 µM in the data set on MCF-7 (breast carcinoma) was determined as 43 ± 0.28%; in data set [1], 70.9 ± 0.41%; with A549 (lung carcinoma) (setting [3]), 72 ± 0.54%; in data set [2] it was 10.9 ± 0.99%. Also, in the data set on A549 (lung carcinoma) (A549, ratio of IC50 values), the “potency relative to andrographolide (times / fold more potent)” value is “about 4”.
Turning to `C[C@@]12COC(c3ccccc3)O[C@@H]1CC[C@]1(C)C2CC=C(COC(=O)Cc2ccc(Cl)c(Cl)c2)[C@H]1/C=C/C1=CCOC1=O` (stereo partly drawn) [Compound 8v, ((4aR,6aR,7S,10bR)-6a,10b-Dimethyl-7-((E)-2-(2-oxo-2,5-dihydrofuran-3-yl)vinyl)-3-phenyl-4a,5,6,6a,7,10,10a,10b-octahydro-1H-naphtho[2,1-d][1,3]dioxin-8-yl)methyl 2-(3,4-Dichlorophenyl)acetate], the IC50 with MCF-7 (breast carcinoma) is over 20 µM; in data set [1], 8.4 µM; in the data set with A549 (lung carcinoma), over 20 µM; in data set [2], over 20 µM. Besides, the inhibition at 20 µM was 34 ± 0.28% with MCF-7 (breast carcinoma), 70.3 ± 0.54% in data set [1], 41.6 ± 0.98% in the data set with A549 (lung carcinoma) (setting [3]) and 12.5 ± 0.78% in data set [2].
